These results are taken from ChEMBL document CHEMBL1130109, “Novel 99mTc aminobisthiolato/monothiolato "3 + 1" mixed ligand complexes: structure-activity relationships and preliminary in vivo validation as brain blood flow imaging agents” (J Med Chem, 1997).

The species named for data set [1] is Mus musculus. Put plainly: Percentage biodistribution in mouse lung, 30 minutes post injection. The class given is ADME, organism-based. The following applies: in vivo, 0.5 h. Put shortly:
(§1)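 Male Swiss Albino mice (19–34g, at least five per group) were injected in the tail vein with HPLC-purified 99mTc complex in 50% methanol (0.1 mL, 2–3 μCi). Killed by cardiectomy under slight ether anesthesia at 5, 10, 30 or 60 min. Organs were excised, weighed and γ-counted against standards of 1% injected dose, as % ID/organ. Bladder plus excreted urine was not weighed. Stomach and intestines were not emptied.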

For data set [2], the species on record is Mus musculus. Put plainly: Percentage biodistribution in mouse intestine, 10 minutes post injection. The class given is ADME, organism-based. Particulars: in vivo. The essentials: as §1
The species named for data set [3] is Mus musculus. Put plainly: Biodistribution in mice lungs at 60 min of post injection. The class given is ADME, organism-based, Lung. Particulars: in vivo, 1 h. Put shortly:
as §1

For data set [4], the species on record is Mus musculus. The experiment in a line: Percentage biodistribution in mouse liver, 5 minutes post injection. The following applies: in vivo. The class given is ADME, organism-based. The essentials: as §1
For data set [5], the species on record is Mus musculus. Put plainly: Percentage biodistribution in mouse heart, 10 minutes post injection. The class given is ADME, organism-based. The following applies: in vivo. Put shortly: as §1
Data set [6] is filed under the species Mus musculus. Put plainly: Percentage biodistribution in mouse liver, 30 minutes of post injection. The following applies: in vivo, 0.5 h. The class given is ADME, organism-based. Put shortly: as §1
Data set [7] is filed under the species Mus musculus. Put plainly: Percentage biodistribution in mouse brain, 60 minutes post injection. The class given is ADME, organism-based. The following applies: in vivo, 1 h. The essentials: as §1
The species entered for data set [8] is Mus musculus. The experiment in a line: Percentage biodistribution in mouse heart, 30 minutes post injection. The class given is ADME, organism-based. The following applies: in vivo, 0.5 h. Put shortly:
as §1

The species named for data set [9] is Mus musculus. Put plainly: Percentage biodistribution in mouse heart, 5 minutes post injection. The class given is ADME, organism-based. Particulars: in vivo. Put shortly: as §1
For data set [10], the species on record is Mus musculus. The experiment in a line: Percentage biodistribution in mouse spleen. Particulars: in vivo. The class given is ADME, organism-based. Put shortly:
as §1

Data set [11] is filed under the species Mus musculus. The experiment in a line: Percentage biodistribution in mouse blood, 10 minutes post injection. Particulars: in vivo. The class given is ADME, organism-based. The essentials: (§2)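 Mice (Swiss Albino males, 19–34g, ≥5/group) received tail-vein HPLC-purified 99mTc complex (0.1 mL, 2–3 μCi, 50% methanol) and were killed by cardiectomy under ether at set times. Blood % ID was computed from measured activity and sample weight, with blood taken as 7% of body weight, against 1%-dose standards.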

The species named for data set [12] is Mus musculus. Put plainly: Biodistribution in mice liver at 60 minutes of post injection. The class given is ADME, organism-based. Particulars: in vivo, 1 h. The essentials: as §1
The species entered for data set [13] is Mus musculus. The experiment in a line: Percentage biodistribution in mouse brain, 30 minutes post injection. The class given is ADME, organism-based. Particulars: in vivo, 0.5 h. The essentials: as §1
The species entered for data set [14] is Mus musculus. The experiment in a line: Percentage biodistribution in mousee lung, 5 minutes post injection. The class given is ADME, organism-based. Particulars: in vivo. Put shortly:
as §1

The species named for data set [15] is Mus musculus. Put plainly: Percentage biodistribution in mouse brain, 5 minutes post injection. The class given is ADME, organism-based. Particulars: in vivo. The essentials: as §1
A short description of data set [16]: Partition coefficient (logD7.4). The class given is physicochemical. Particulars: octanol/water, pH 7.4. Put shortly: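 HPLC-purified 99mTc complex (0.1 mL) was added to 2 mL each of 1-octanol and 0.125 M phosphate buffer, pH 7.4. The mix was vortexed and centrifuged at 5000 rpm for 5 min. Three 0.2 mL samples per layer were γ-counted. Mean cpm/mL of octanol was divided by that of buffer.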

Data set [17] is filed under the species Mus musculus. Put plainly: Percentage biodistribution in mouse intestine, 30 minutes post injection. The class given is ADME, organism-based. The following applies: in vivo, 0.5 h. Put shortly:
as §1

For data set [18], the species on record is Mus musculus. Put plainly: Biodistribution in mice bladder plus excreted urine was determined. The class given is ADME, organism-based. Particulars: in vivo. Put shortly:
as §1

For data set [19], the species on record is Mus musculus. Put plainly: Percentage biodistribution in mouse brain, 10 minutes post injection. The class given is ADME, organism-based. The following applies: in vivo. Put shortly:
as §1

For data set [20], the species on record is Mus musculus. The experiment in a line: Percentage biodistribution in mouse intestine, 60 minutes post injection. The class given is ADME, organism-based. Particulars: in vivo, 1 h. Put shortly: as §1
The species entered for data set [21] is Mus musculus. Put plainly: Percentage biodistribution in mouse intestine, 5 minutes post injection. The class given is ADME, organism-based. Particulars: in vivo. The essentials: as §1
The species named for data set [22] is Mus musculus. Put plainly: Percentage biodistribution in mouse stomach. The class given is ADME, organism-based. The following applies: in vivo. Put shortly: as §1
Data set [23] is filed under the species Mus musculus. The experiment in a line: Percentage biodistribution in mouse blood, 5 minutes post injection. Particulars: in vivo. The class given is ADME, organism-based. The essentials: as §2
The species entered for data set [24] is Mus musculus. Put plainly: Percentage biodistribution in mouse heart, 60 minutes post injection. Particulars: in vivo, 1 h. The class given is ADME, organism-based. The essentials: as §1
Data set [25] is filed under the species Mus musculus. The experiment in a line: Percentage biodistribution in mouse liver, 10 minutes post injection. The class given is ADME, organism-based. The following applies: in vivo. The essentials:
as §1

Data set [26] is filed under the species Mus musculus. Put plainly: Percentage biodistribution in mouse blood, 30 minutes post injection. The class given is ADME, organism-based. Particulars: in vivo, 0.5 h. The essentials: as §2
For data set [27], the species on record is Mus musculus. The experiment in a line: Percentage biodistribution in mouse blood, 60 minutes post injection. The class given is ADME, organism-based. Particulars: in vivo, 1 h. Put shortly: as §2
For data set [28], the species on record is Mus musculus. The experiment in a line: Biodistribution in mice lungs at 10 min of post injection. The class given is ADME, organism-based, Lung. The following applies: in vivo. Put shortly:
as §1

Data set [29] can be described thus: % ID/gram in brain divided by %ID/gram in blood at 5 minutes. The class given is functional, tissue-based. The essentials: (§3)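 Male Swiss Albino mice (19–34g, at least five per group) got HPLC-purified 99mTc complex in 50% methanol, 0.1 mL, 2–3 μCi, by tail vein. They were killed by cardiectomy under light ether at 5, 10, 30 or 60 min. % ID/g (% ID/organ ÷ organ weight) of brain was divided by that of blood; blood assumed 7% of body weight.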

A short description of data set [30]: Retention ratio is measured as the brain uptake (%ID/organ) at 30 min pi divided by the brain uptake at 5 min pi. The class given is functional. Put shortly:
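Brain % ID/organ in tail-vein-injected male Swiss Albino mice (0.1 mL, 2–3 μCi purified 99mTc complex in 50% methanol; γ-counted after cardiectomy under ether). Mean brain % ID/organ at 30 min pi was divided by the mean at 5 min pi.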

Data set [31] can be described thus: % ID/gram in brain divided by %ID/gram in blood at 60 minutes. The class given is functional, tissue-based. The essentials:
as §3

Data set [32] can be described thus: % ID/gram in brain divided by %ID/gram in blood at 10 minutes. The class given is functional, tissue-based. Put shortly:
as §3

Where “and” joins values, the source holds several entries; their conditions need not be identical. Equal values may be shown once.

Usually logD stands for the decadic logarithm of the distribution of all forms, ionised or not, between an organic phase and buffer at a given pH. Read a high logD as a more lipophilic compound. “[4-methoxythio)phenolato][N,N-bis(2-mercaptoethyl)-N',N'-diethylethylenediamine] oxotechnetium [listing 1 of 2 here]”: the ID/organ is 3.49% and 3.09% in data set [1]; 9.61% in data set [2]; 1.79% in [3]; 17.06% and 10.73% in [4]; 0.46% in data set [5]; 27.33% and 25.58% in [6]. Also, the ID/organ is 1.54% in data set [7]; 0.28% and 0.19% in [8]; 0.81% and 0.74% in data set [9]; 0.61% and 0.21% in data set [10]; 1.53% in [11]; 35.12% in data set [12]. The ID/organ in [13] is 0.56% and 1.71%; in data set [14], 11.03% and 15.37%; in [15], 2.26% and 3.01%; in data set [17], 21.19% and 18.99%; in [18] it was 2.24% and 6.87%; in [19] it was 2.47%. Also, the ID/organ in data set [20] is 33.7%; in data set [21] it was 9.22% and 8.31%; in data set [22], 2.43% and 2.34%; in data set [23] it was 6.09% and 2.02%; in data set [24], 0.12%; in data set [25], 14.14%. Also, the ID/organ is 5.14% and 1.29% in data set [26]; 1.21% in data set [27]; 9.78% in data set [28]. Also, in [16], the logD is 2.54 and 2.63.

Regarding “[4-methoxythio)phenolato][N,N-bis(2-mercaptoethyl)-N',N'-diethylethylenediamine] oxotechnetium [listing 2 of 2 here]”, the Ratio is 1.7 and 4.43 in data set [29]; 4.23 in data set [31]; 4.71 in [32]. In [30], the Retention ratio was 0.25 and 0.57.
